T cruzi inh: inhibitors of intracellular T. cruzi growth, primary screen, luminescence, NIH3T3 host cells; AID 1885, 2009; inhibition, % (test concentration not listed); T. cruzi beta-gal in NIH3T3, 90 h; 1.4% of 300,000 active;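 active = mean inhibition across valid replicates above about 55%, limit read from the data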;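 note: signal also drops with host cell toxicity which is not excluded here; higher percent means less beta-gal luminescence so fewer parasites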
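Incubation – ≥90 h infection period, 3 h prior cell attachment · System – NIH/3T3 fibroblasts plus reporter T. cruzi · Doses – compound pinned at 50 nL/well, DMSO · Read-out basis – percent inhibition of parasite-derived β-gal signal · Signal – luminescent β-galactosidase signal after 60 min lysis · Also added – 5000 T. cruzi trypomastigotes/well · Medium – Low-serum DMEM with 2% FBS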
MPTP block: mitochondrial permeability transition pore inhibitors, primary screen, biochemical, isolated mouse mitochondria, absorbance; 1.4% of 360,000 active; Ca2+ swelling absorbance, 30 min; inhibition, % at 10 µM;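 active = inhibition of 50% or more, scaled per plate between neutral and stimulator controls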
Hep lipid drop: inhibitors of hepatocyte lipid droplet formation, primary screen, imaging, high-throughput imaging, BODIPY stain. AML12 mouse hepatocytes, oleate lipid droplets. 0.4% of 240,000 active. AID 1656, 2009. inhibition, % at 6.5 µM;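 active = lipid droplet intensity inhibited by at least 50%, with more than 500 cells counted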
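Material: mouse AML12 hepatocyte cell line, fixed after treatment; Timing: compound with oleate, overnight; Technique: high-content imaging of BODIPY-stained droplets and DAPI nuclei; Probe or stimulus: oleate, 100 µM final; Dosing: compound at 6.5 µM only.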
Redox H2O2 prof: compounds producing H2O2 with reducing agent – biochemical, NIH compound library profiling, artefact control for MLSCN library redox annotation, primary screen | DTT-dependent redox cycling H2O2, phenol red/HRP absorbance; 100% = 100 µM peroxide control, 0% = buffer | AID 878, 2007 | 0.03% of 200,000 active | activation, % at 10 µM;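 active = activation of at least 50% relative to the plate's high and low controls in the primary single-dose screen; inactive = activation below 50%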;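 note: compound incubated with DTT at 0.8 mM final as the reducing agent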
Lmaj promast: Leishmania major promastigote growth inhibition, primary screen | Leishmania major promastigotes, resazurin fluorescence viability | inhibition, % at 10 µM | 9% of 200,000 active | AID 1063, 2008; in the data active = inhibition above about 50%;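 note: promastigotes grown with compound for 44 hours at 28 °C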
MPTP counter: fluorescence retest of MPTP screen hits in isolated mitochondria, single concentration; membrane potential, Rhodamine 123 fluorescence; inhibition, % at 10 µM; 78% of 5,000 active; shares compounds with MPTP block; in the data active = inhibition above about 22%
MPTP swell DR: mitochondrial permeability transition pore inhibitors, dose response, biochemical, absorbance, uHTS hits; shares compounds with MPTP block; isolated mitochondria swelling; IC50, µM; 58% of 780 active; in the data active = IC50 below about 20 µM
MPTP cs DR: fluorescent counter-screen in isolated mitochondria, dose response, counter-screen for MPTP inhibitor project, biochemical, fluorescence, uHTS hits. isolated mitochondria counterscreen, fluorescence read-out. AID 651564, 2012. IC50, µM. shares compounds with MPTP block. 49% of 780 active; in the data active = IC50 below about 80 µM
Hits are given with their value. Only a selection was taken, and hits are over-represented in it overall.

Cc1ccccc1-c1nsc(SCC(=O)Nc2ccc3c(c2)OCO3)n1 was read as T cruzi inh inactive, MPTP block 84, Hep lipid drop inactive, Redox H2O2 prof inactive, Lmaj promast inactive and MPTP counter 66.
Cc1cccnc1NC(=O)NC(=O)c1ccc(C(C)(C)C)s1 was read as T cruzi inh inactive, MPTP block inactive and Hep lipid drop inactive.
`CC(C)C1O/C(=N/C(=O)Nc2ccc(Cl)c(Cl)c2)NC1=O` (stereo not drawn) gave T cruzi inh inactive, MPTP block 93, Redox H2O2 prof inactive, Lmaj promast inactive and MPTP counter 92.
`CCCCN(C)CCCNC(=O)c1cc(=O)[nH]c2ccc(S(=O)(=O)N3CCCCC3C)cc12` (stereo not drawn) gave T cruzi inh inactive, MPTP block inactive, Hep lipid drop inactive, Redox H2O2 prof inactive and Lmaj promast inactive.
COC(=O)c1ccc(NC(=O)Cn2nc(C)cc2C)cc1 was read as T cruzi inh inactive, MPTP block inactive, Hep lipid drop inactive, Redox H2O2 prof inactive and Lmaj promast inactive.
`CC(=O)C1C(c2ccc(Cl)cc2)c2c(noc2C)CC1(C)O` (stereo not drawn) gave T cruzi inh inactive, MPTP block inactive and Hep lipid drop inactive.
For O=C(Nc1ccc(Cl)c(C(F)(F)F)c1)c1ccco1 the results were MPTP block 80.6, Hep lipid drop inactive, Redox H2O2 prof inactive, Lmaj promast inactive and MPTP counter 73.5.
Screening c1ccc(Cn2cc(-c3ccccc3)cn2)cc1 returned MPTP block inactive.
Clc1ccc(OCc2nnc(SCc3nc4ccccc4[nH]3)n2Cc2ccco2)cc1 was read as T cruzi inh inactive, MPTP block 61.5, Redox H2O2 prof inactive, Lmaj promast inactive and MPTP counter 34.6.
Screening ClC(Cl)c1nnc(-c2ccccc2)c(-c2c[nH]c3ccccc23)n1 returned T cruzi inh inactive, MPTP block 52, Hep lipid drop inactive, Redox H2O2 prof inactive, Lmaj promast inactive and MPTP counter 47.
For Fc1ccc(NC(=S)Nc2cccnc2)cc1Cl the results were T cruzi inh inactive, MPTP block 101.0, Hep lipid drop inactive, Redox H2O2 prof inactive, Lmaj promast inactive and MPTP counter 91.7.
CCn1c(CNC(=O)COc2ccc(C(C)C)cc2)nnc1SCC(=O)Nc1ccccc1C(C)C was read as T cruzi inh inactive, MPTP block 53, Redox H2O2 prof inactive, Lmaj promast 76 and MPTP counter 57.
For CN(C)c1ccc(-c2csc(C(C)(O)c3ccccc3)n2)cc1 (stereo not drawn) the results were MPTP block inactive.
Screening CC1CN(S(=O)(=O)c2ccc(CN3C(=O)c4cccnc4C3=O)s2)c2ccccc2O1 (stereo not drawn) returned T cruzi inh inactive, MPTP block inactive and Hep lipid drop inactive.
Screening CCN(CC)S(=O)(=O)c1cc(NC(=O)C2CSC3(C)CCC(=O)N23)ccc1C (stereo not drawn) returned MPTP block inactive.
For COc1ccc(Cl)cc1NC(=O)CN(C)C(=O)c1n[nH]c2ccccc12 the results were T cruzi inh inactive and MPTP block inactive.
Screening O=C(CCN1CCN(c2ccccc2)CC1)Nc1ccc(Cl)cc1 returned T cruzi inh inactive, MPTP block inactive, Hep lipid drop inactive, Redox H2O2 prof inactive and Lmaj promast inactive.
COc1ccc(NC(=O)c2ccc(-c3ccc(-c4noc(C)n4)cc3C)cc2)cc1N1CCN(C)CC1 was read as MPTP block 80.6 and MPTP counter inactive.
CC(=O)c1c(C)[nH]c(C(=O)Nc2ccc(Cl)c(S(=O)(=O)N3CCOCC3)c2)c1C was read as T cruzi inh inactive, MPTP block 64, Hep lipid drop inactive, Redox H2O2 prof inactive, Lmaj promast inactive and MPTP counter 80.
`O=S(=O)(Nc1cccnc1)c1ccc(C2CCCCC2)cc1` gave T cruzi inh inactive, MPTP block 104, Hep lipid drop inactive, Redox H2O2 prof inactive, Lmaj promast inactive and MPTP counter 106.
FC(F)Sc1ccc(NC(=S)NC(c2ccccc2)c2ccccc2)cc1 was read as T cruzi inh inconclusive, MPTP block 98, Hep lipid drop inactive, Redox H2O2 prof inactive, Lmaj promast 56 and MPTP counter 63.
Screening C[C@H]1CC[C@@]2(O[C@H](CCO)C[C@H](O)[C@H]2O)O1 returned T cruzi inh inactive and MPTP block inactive.
Cc1c(C(=O)C(=O)N2CCN(Cc3ccc4c(c3)OCO4)CC2)c2ccccc2n1C was read as T cruzi inh inactive, MPTP block inactive and Hep lipid drop inactive.
For COc1ccc2[nH]c(CN3CCC(CO)(CCOc4ccccc4)CC3)c(C)c2c1 the results were T cruzi inh inactive, MPTP block 66.5, Hep lipid drop inactive, Redox H2O2 prof inactive, Lmaj promast 88.2, MPTP counter inactive, MPTP swell DR 5.83 and MPTP cs DR inactive.
`CN(C(=O)c1cc(-n2cnnc2)ccc1Cl)c1ccccc1` gave T cruzi inh inactive, MPTP block inactive, Hep lipid drop inactive, Redox H2O2 prof inactive and Lmaj promast inactive.
Screening O=C(COC(=O)CNS(=O)(=O)/C=C/c1ccccc1)Nc1cc(S(=O)(=O)N2CCCCC2)ccc1Cl returned T cruzi inh inactive, MPTP block 70, Redox H2O2 prof inactive, Lmaj promast inactive, MPTP counter inactive, MPTP swell DR inactive and MPTP cs DR 11.
`O=C(C(O)c1ccccc1)N1N=C(c2ccccc2)CC1(O)C(F)(F)F` (stereo not drawn) gave T cruzi inh inactive and MPTP block inactive.
`CSCCC(NC(=O)c1ccc(Cl)cc1)C(=O)OCC(=O)Nc1ccc(C#N)cc1` (stereo not drawn) gave T cruzi inh inactive, MPTP block 50.4, Hep lipid drop inactive, Redox H2O2 prof inactive, Lmaj promast inactive and MPTP counter 44.2.
`COc1ccc(C(=O)C2CCCN(C(=O)COc3ccc(C(C)=O)cc3)C2)cc1F` (stereo not drawn) gave T cruzi inh inactive, MPTP block inactive, Hep lipid drop inactive, Redox H2O2 prof inactive and Lmaj promast inactive.
Screening COc1cccc(C(=O)Nn2cnnc2)c1OC returned T cruzi inh inactive, MPTP block inactive and Hep lipid drop inactive.
